The term IC50 denotes the concentration at which inhibition is half-maximal.

Activity calls are given as the source filed them. The rule behind the calls is not given here.

The values below come from ChEMBL document CHEMBL4261570, “Design, Synthesis and Preliminary Antimicrobial Evaluation of N-Alkyl Chain Tethered C-5 Functionalized Bis-Isatins” (Medchemcomm, 2017).

The test system of data set [1] is Limosilactobacillus reuteri. As to the kind of experiment: Toxicity in Lactobacillus reuteri ATCC 23272 at 100 uM measured after overnight incubation by disc diffusion method. The following applies: in vivo. It is filed as organism-based. The gist of the method: (§1)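 Grown in Lactobacilli MRS at 37 °C under anaerobic conditions. Blank 6 mm discs were soaked 20 min at room temperature in a 100 μM working dilution in medium. Discs were placed on streaked agar alongside DMSO vehicle and antibiotic discs (levofloxacin, gentamicin), incubated overnight at 37 °C, and zones of inhibition measured in mm.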

In the next data set the test system is Entamoeba histolytica. As to the kind of experiment: Antiparasitic activity against Entamoeba histolytica HM-1:IMSS trophozoites assessed as parasite growth inhibition at 50 uM after 48 hrs by ATP bioluminescence-based CellTiter-Glo luminescent cell viability assay relative to control. It is filed as functional. The following applies: for inhibition of growth at 50 µM: read-out: GI. The gist of the method: (§2)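 Trophozoites kept axenically in TYI-S-33 with penicillin and streptomycin. Each well held 5000 trophozoites and was incubated 48 h at 37 °C under anaerobic conditions in a GasPak pouch. Read-out was CellTiter-Glo ATP luminescence. Controls were 0.5% DMSO vehicle and 30 μM metronidazole. Primary screen at 50 μM in duplicate; hits were those above 50% inhibition. EC50 came from triplicate 8-point series (0.39–50 μM) and dose-response curves.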

In another data set the test system is Escherichia coli. Kind of data set: Toxicity in Escherichia coli K-12 MG1655 at 100 uM measured after overnight incubation by disc diffusion method. It is filed as organism-based, K-12 substr. MG1655. Particulars: in vivo. The gist of the method: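 Grown in Luria broth at 37 °C under aerobic conditions. Blank 6 mm discs were soaked 20 min at room temperature in a 100 μM working dilution in medium. Discs were placed on streaked agar alongside DMSO vehicle and antibiotic discs (levofloxacin, gentamicin), incubated overnight at 37 °C, and inhibition zones measured in mm.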
On the technique in general: A growth-free zone around the sample is the usual read-out of agar diffusion tests.

Data set [2] has as its system Giardia intestinalis. As to the kind of experiment: Antiparasitic activity against Giardia lamblia WB trophozoites assessed as parasite growth inhibition at 50 uM after 48 hrs by ATP bioluminescence-based CellTiter-Glo luminescent cell viability assay relative to control. It is filed as functional. The following applies: Giardia duodenalis; for inhibition of growth at 50 µM: read-out: GI. The gist of the method:
as §2
(ATP-based viability assays read luminescence as a measure of living cells.)

For data set [3], the system named is Lacticaseibacillus rhamnosus. Kind of data set: Toxicity in Lactobacillus rhamnosus ATCC 53103 at 100 uM measured after overnight incubation by disc diffusion method. It is filed as organism-based, GG. Particulars: in vivo. The gist of the method:
as §1

Data set [4] has as its system Lactobacillus acidophilus. Kind of data set: Toxicity in Lactobacillus acidophilus ATCC 43560 at 100 uM measured after overnight incubation by disc diffusion method. It is filed as organism-based. The following applies: in vivo. The gist of the method: as §1
The test system of another data set is Trichomonas vaginalis. Kind of data set: Antiparasitic activity against Trichomonas vaginalis assessed as parasite growth inhibition at 50 uM after 24 hrs by hemacytometer relative to control. It is filed as functional. The following applies: read-out: GI. The gist of the method:
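G3 strain cultured in TYM Diamond's medium in 15 mL tubes, with compound in DMSO. Controls were untreated and 0.1% DMSO. After 24 h, cells were counted by hemacytometer and normalized to the DMSO controls. Screening was at 50 μM. IC50 came from titrations of 5–40 μM with variable-slope regression, 4 independent trials on different days, and was then re-confirmed.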

The test system of data set [5] is Aspergillus parasiticus. Kind of data set: Antifungal activity against Aspergillus parasiticus NRRL5862 assessed as fungal growth at 500 uM after 24 hrs by microtiter plate liquid bioassay (reference value: 100%). It is filed as functional. The procedure, abridged: (§3)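 A. parasiticus grown at 35 °C on PDA. Liquid assay in RPMI 1640, 3 × 104 to 5 × 10^4 CFU per mL, triplicate wells, 35 °C. Compounds in DMSO (<2% in media). No-treatment wells carry matched DMSO. Wells scored visually 0–4 versus the no-treatment control: 0 clear, 1 25%, 2 50%, 3 75%, 4 no reduction. Scoring follows CLSI M38-A.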

For data set [6], the system named is Aspergillus parasiticus. Kind of data set: Antifungal activity against Aspergillus parasiticus NRRL5862 assessed as fungal growth at 500 uM after 48 hrs by microtiter plate liquid bioassay (reference value: 100%). It is filed as functional. The procedure, abridged:
as §3

The subject of data set [7] is Saccharomyces cerevisiae. Kind of data set: Antifungal activity against Saccharomyces cerevisiae BY4741 assessed as fungal growth at 500 uM after 24 hrs by microtiter plate liquid bioassay (reference value: 100%). It is filed as functional.
Data set [8] has as its system Saccharomyces cerevisiae. Kind of data set: Antifungal activity against Saccharomyces cerevisiae BY4741 assessed as fungal growth at 500 uM after 48 hrs by microtiter plate liquid bioassay (reference value: 100%). It is filed as functional.
Data set [9] deals with Giardia intestinalis. As to the kind of experiment: Antiparasitic activity against Giardia lamblia WB trophozoites assessed as parasite growth inhibition after 48 hrs by ATP bioluminescence-based CellTiter-Glo luminescent cell viability assay. It is filed as functional, organism-based. The following applies: Giardia duodenalis. The procedure, abridged: as §2

For `O=C1C(=O)N(CCCCN2C(=O)C(=O)c3cc(F)ccc32)c2ccccc21`, the Activity entry (in [1]; with Escherichia coli; in data set [3]; in [4]) was “Non-Toxic” throughout. Besides, the “growth inhibition (GI)” value in the data set with Entamoeba histolytica was “inactive”. Moreover, the results for the inhibition of growth at 50 µM in the data set with Giardia intestinalis [2] and with Trichomonas vaginalis were 1.2% and 100%, respectively.

On to `O=C1C(=O)N(CCN2C(=O)C(=O)c3cc(F)ccc32)c2ccccc21`, for which the Activity entry (in data set [1]; in the data set with Escherichia coli; in data set [3]; in data set [4]) was “Non-Toxic” in each case. Also, the “growth inhibition (GI)” value in the data set with Entamoeba histolytica was “inactive”. Also, the figures for the inhibition of growth at 50 µM with Giardia intestinalis [2] and in the data set on Trichomonas vaginalis were 8.15% and 45.5%, respectively.

For the molecule `O=C1C(=O)N(CCCCCCN2C(=O)C(=O)c3cc(F)ccc32)c2ccccc21`, the Activity entry (in data set [1]; in the data set on Escherichia coli; in [3]; in data set [4]) was “Non-Toxic” in each case. Further, the “growth inhibition (GI)” value in the data set on Entamoeba histolytica is “inactive”. Also, the figures for the inhibition of growth at 50 µM in the data set on Giardia intestinalis [2] and in the data set with Trichomonas vaginalis were 30.9% and 100%, respectively.

Take `O=C1C(=O)N(CCCCCCCCN2C(=O)C(=O)c3cc(Cl)ccc32)c2ccccc21`: the Activity result (in [1]; in the data set on Escherichia coli; in data set [3]; in data set [4]) was “Non-Toxic” throughout. Further, the “growth inhibition (GI)” value in the data set on Entamoeba histolytica is “inactive”. Moreover, the inhibition of growth at 50 µM in the data set with Giardia intestinalis [2] was determined as 8.56%; with Trichomonas vaginalis it was 75.8%.

For the molecule `O=C1C(=O)N(CCCCCCN2C(=O)C(=O)c3ccccc32)c2ccccc21`, the Activity result (in data set [1]; in the data set with Escherichia coli; in [3]; in data set [4]) was “Non-Toxic” throughout. Besides, the “growth inhibition (GI)” value in the data set with Entamoeba histolytica was “inactive”. For the same molecule, the values for the inhibition of growth at 50 µM with Giardia intestinalis [2] and in the data set with Trichomonas vaginalis were 9.68% and 45.5%, respectively.

For the molecule `O=C1C(=O)N(CCN2C(=O)C(=O)c3ccccc32)c2ccccc21`, the Activity result (in data set [1]; in the data set with Escherichia coli; in [3]; in [4]) was “Non-Toxic” each time. In addition, in the data set with Entamoeba histolytica, the “growth inhibition (GI)” value was “inactive”. In addition, the inhibition of growth at 50 µM is 6.75% in the data set with Giardia intestinalis [2] and 96.8% with Trichomonas vaginalis.

As for `O=C1C(=O)N(CCCCN2C(=O)C(=O)c3cc(Cl)ccc32)c2ccccc21`, the Activity result in [1] is given as “Non-Toxic”; in the data set on Aspergillus parasiticus [5], 100%; in the data set with Aspergillus parasiticus [6], 100%; in the data set with Escherichia coli it was “Non-Toxic”; in the data set with Saccharomyces cerevisiae [7] it was 25%; in data set [3], “Non-Toxic”. Moreover, the Activity in the data set on Saccharomyces cerevisiae [8] was 75%; in [4] it was “Non-Toxic”. Besides, the “growth inhibition (GI)” value in the data set on Entamoeba histolytica and in the data set with Giardia intestinalis [2] was “inactive” each time. Further, the inhibition of growth at 50 µM in the data set with Trichomonas vaginalis is 100%.

In the case of `O=C1C(=O)N(CCCCN2C(=O)C(=O)c3ccccc32)c2ccccc21`, the Activity entry (in [1]; in the data set with Escherichia coli; in data set [3]; in [4]) was “Non-Toxic” throughout. Further, the “growth inhibition (GI)” value with Entamoeba histolytica was “inactive”. Also, the inhibition of growth at 50 µM worked out at 11.6% in the data set on Giardia intestinalis [2] and 61.3% in the data set on Trichomonas vaginalis.

Take `O=C1C(=O)N(CCN2C(=O)C(=O)c3cc(Br)ccc32)c2ccccc21`: the Activity result (in data set [1]; in the data set with Escherichia coli; in data set [3]; in data set [4]) was “Non-Toxic” throughout. In addition, the “growth inhibition (GI)” value in the data set on Entamoeba histolytica and in the data set with Giardia intestinalis [2] was “inactive” each time. Besides, the inhibition of growth at 50 µM with Trichomonas vaginalis is 100%.

In the case of `O=C1C(=O)N(CCCCCCN2C(=O)C(=O)c3cc(Cl)ccc32)c2ccccc21`, the Activity result (in data set [1]; with Escherichia coli; in [3]; in [4]) was “Non-Toxic” in each case. Moreover, the “growth inhibition (GI)” value in the data set on Entamoeba histolytica is “inactive”. The inhibition of growth at 50 µM in the data set on Giardia intestinalis [2] amounted to 94.5%; in the data set with Trichomonas vaginalis it was 93.9%. Moreover, the IC50 in the data set with Giardia intestinalis [9] amounted to 31.5 µM.

For `O=C1C(=O)N(CCCN2C(=O)C(=O)c3ccccc32)c2ccccc21`, the Activity entry (in data set [1]; in the data set with Escherichia coli; in [3]; in [4]) was “Non-Toxic” in each case. Moreover, the “growth inhibition (GI)” value in the data set with Entamoeba histolytica is “inactive”. Also, the inhibition of growth at 50 µM with Giardia intestinalis [2] is 7.84%; with Trichomonas vaginalis, 96.8%.

With `O=C1C(=O)N(CCCCCCCCN2C(=O)C(=O)c3cc(F)ccc32)c2ccccc21`, the Activity result (in data set [1]; with Escherichia coli; in data set [3]; in data set [4]) was “Non-Toxic” in each case. Moreover, the inhibition of growth at 50 µM with Entamoeba histolytica amounted to 13.8%; with Trichomonas vaginalis it was 100%. In addition, the “growth inhibition (GI)” value in the data set with Giardia intestinalis [2] is “inactive”.

Consider `O=C1C(=O)N(CCCBr)c2ccccc21`, for which the Activity result in data set [1] is listed as “Non-Toxic”; in the data set on Aspergillus parasiticus [5] it was 75 - 100%; with Aspergillus parasiticus [6], 100%; with Escherichia coli, “Non-Toxic”; in the data set on Saccharomyces cerevisiae [7] it was 50%; in [3], “Non-Toxic”. The Activity in the data set with Saccharomyces cerevisiae [8] is reported as 75%; in data set [4] it was “Non-Toxic”. Also, the inhibition of growth at 50 µM in the data set on Entamoeba histolytica stood at 1.32%; in the data set with Giardia intestinalis [2], 22.9%; in the data set on Trichomonas vaginalis, 59.9%.

Regarding `O=C1C(=O)N(CCCCCN2C(=O)C(=O)c3cc(Br)ccc32)c2ccccc21`, the Activity entry in data set [1] was “Non-Toxic”; in the data set on Aspergillus parasiticus [5], 100%; with Aspergillus parasiticus [6], 100%; in the data set with Escherichia coli it was “Non-Toxic”; in the data set with Saccharomyces cerevisiae [7] it was 50%; in [3], “Non-Toxic”. The Activity is on record as 100% in the data set on Saccharomyces cerevisiae [8] and “Non-Toxic” in data set [4]. The “growth inhibition (GI)” value with Entamoeba histolytica and with Giardia intestinalis [2] was “inactive” each time. The inhibition of growth at 50 µM in the data set on Trichomonas vaginalis was 100%.

As for `CCCCCCCCOC(=O)c1cc(O)c(O)c(O)c1` [OCTYL_GALLATE], the Activity in the data set with Aspergillus parasiticus [5], in the data set with Aspergillus parasiticus [6], in the data set with Saccharomyces cerevisiae [7] and with Saccharomyces cerevisiae [8] was 0% throughout.

As to `O=C1C(=O)N(CCCN2C(=O)C(=O)c3cc(Cl)ccc32)c2ccccc21`, the Activity entry (in data set [1]; in the data set with Escherichia coli; in [3]; in data set [4]) was “Non-Toxic” each time. For the same molecule, the “growth inhibition (GI)” value with Entamoeba histolytica and in the data set with Giardia intestinalis [2] was “inactive” in each case. For the same molecule, the inhibition of growth at 50 µM in the data set with Trichomonas vaginalis is 100%.

Regarding `O=C1C(=O)N(CCCCCCN2C(=O)C(=O)c3cc(Br)ccc32)c2ccccc21`, the Activity entry (in data set [1]; in the data set with Escherichia coli; in data set [3]; in data set [4]) was “Non-Toxic” in each case. For the same molecule, the “growth inhibition (GI)” value in the data set with Entamoeba histolytica is “inactive”. Besides, the inhibition of growth at 50 µM in the data set on Giardia intestinalis [2] is 43.2%; in the data set on Trichomonas vaginalis, 100%.

On to `O=C1C(=O)N(CCCCCCCCN2C(=O)C(=O)c3cc(Br)ccc32)c2ccccc21`, for which the Activity result (in [1]; in the data set with Escherichia coli; in data set [3]; in data set [4]) was “Non-Toxic” throughout. For the same molecule, the “growth inhibition (GI)” value in the data set on Entamoeba histolytica is “inactive”. The inhibition of growth at 50 µM in the data set on Giardia intestinalis [2] was 51.1%; in the data set on Trichomonas vaginalis, 96.8%.
